Experimental data as given in ChEMBL document CHEMBL2021876, “New pyridobenzoxazepine derivatives derived from 5-(4-methylpiperazin-1-yl)-8-chloro-pyrido[2,3-b][1,5]benzoxazepine (JL13): chemical synthesis and pharmacological evaluation” (J Med Chem, 2012).

Legend:
[1] = system: Hippocampus; test: In vivo displacement of [3H]Ketanserin from 5HT2A receptor in Sprague-Dawley rat hippocampus CA3 region at 13.75 mg/kg, ip qd for 28 days by autoradiography relative to control; format: functional; conditions: route intraperitoneal
Procedure, shortened: (§1)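 Rats (male Sprague-Dawley, N = 8/group) given daily ip injections for 28 days versus vehicle. Brain sections preincubated 1 h RT in 50 mM Tris-HCl pH 7.7, then 1 h RT with 3.0 nM [3H]ketanserin plus 1 μM prazosin and 100 nM tetrabenazine. Nonspecific: 1 μM methysergide. Washes 2 × 30 min ice-cold. Readout fmol/mg tissue as % of control, mean ± SEM.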

[2] = system: Caudate-putamen; test: In vivo displacement of [3H]Nemonapride from dopamine D4 receptor in Sprague-Dawley rat medial part of caudate putamen at 13.75 mg/kg, ip qd for 28 days by autoradiography relative to control; format: functional; conditions: route intraperitoneal
[3] = target: T1, Serotonin 1a (5-HT1a) receptor/Adrenergic receptor alpha-1 (Rattus norvegicus) (UniProt P15823+P23944+P43140+P19327); test: In vivo displacement of [3H]8-OH-DPAT from 5HT1A receptor in Sprague-Dawley rat dorsolateral frontal cortex at 13.75 mg/kg, ip qd for 28 days by autoradiography relative to control; format: functional, organism-based; parameters: dose 13.75 mg/kg
Procedure, shortened: (§2)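 Male Sprague-Dawley rats (200−225 g, N = 8/group) dosed ip once daily for 28 days, vehicle controls, decapitated; 10 μm frozen coronal sections. Preincubation 1 h RT in 50 mM Tris-HCl pH 7.6, 0.1% ascorbic acid, 4 mM CaCl2, 10 μM pargyline; then 1 h RT with 2.0 nM [3H]8-OH-DPAT. Nonspecific: 1 μM 5-HT. Saturating conditions; binding in fmol/mg tissue, % of control, mean ± SEM.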

[4] = target: T1, Serotonin 1a (5-HT1a) receptor/Adrenergic receptor alpha-1 (Rattus norvegicus); test: In vivo displacement of [3H]8-OH-DPAT from 5HT1A receptor in Sprague-Dawley rat nucleus accumbens at 13.75 mg/kg, ip qd for 28 days by autoradiography relative to control; format: functional, organism-based; parameters: dose 13.75 mg/kg; procedure, shortened: as §2
[5] = system: Caudate-putamen; test: In vivo displacement of [3H]8-OH-DPAT from 5HT1A receptor in Sprague-Dawley rat lateral part of caudate putamen at 13.75 mg/kg, ip qd for 28 days by autoradiography relative to control; format: functional; conditions: route intraperitoneal; procedure, shortened: as §2
[6] = In vivo displacement of [3H]Ketanserin from 5HT2A receptor in Sprague-Dawley rat nucleus accumbens at 13.75 mg/kg, ip qd for 28 days by autoradiography relative to control; format: functional; conditions: route intraperitoneal; procedure, shortened: as §1
[7] = system: Caudate-putamen; test: In vivo displacement of [3H]Ketanserin from 5HT2A receptor in Sprague-Dawley rat medial part of caudate putamen at 13.75 mg/kg, ip qd for 28 days by autoradiography relative to control; format: functional; conditions: route intraperitoneal; procedure, shortened: as §1
[8] = system: Caudate-putamen; test: In vivo displacement of [3H]Ketanserin from 5HT2A receptor in Sprague-Dawley rat lateral part of caudate putamen at 13.75 mg/kg, ip qd for 28 days by autoradiography relative to control; format: functional; conditions: route intraperitoneal; procedure, shortened: as §1
[9] = target: T2, Alpha-2A adrenergic receptor (Homo sapiens, UniProt P08913); test: Displacement of [3H]-MK-912 from human cloned adrenergic alpha2A receptor expressed in insect Sf9 membranes after 60 mins by liquid scintillation counting; format: cell membranes
T2 sequence (P08913 whole entry): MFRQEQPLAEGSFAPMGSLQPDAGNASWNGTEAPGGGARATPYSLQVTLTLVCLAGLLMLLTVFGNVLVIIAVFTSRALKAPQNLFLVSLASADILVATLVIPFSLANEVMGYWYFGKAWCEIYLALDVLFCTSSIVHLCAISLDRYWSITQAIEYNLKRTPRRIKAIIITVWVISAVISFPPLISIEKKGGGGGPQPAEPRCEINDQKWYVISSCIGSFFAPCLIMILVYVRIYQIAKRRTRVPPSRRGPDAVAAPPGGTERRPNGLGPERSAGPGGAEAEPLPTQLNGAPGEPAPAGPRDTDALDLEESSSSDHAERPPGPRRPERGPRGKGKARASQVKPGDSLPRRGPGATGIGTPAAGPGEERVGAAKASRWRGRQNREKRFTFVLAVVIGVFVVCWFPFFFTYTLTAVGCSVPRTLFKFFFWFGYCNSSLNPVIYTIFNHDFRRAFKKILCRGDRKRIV
Procedure, shortened: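 Membranes from Sf9 cells expressing cloned human α2A-adrenoceptor. Nonspecific binding defined with 10 μM WB4101. Filtered on GF/C and counted by scintillation.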

[10] = In vivo displacement of [3H]SCH-23390 from dopamine D1 receptor in Sprague-Dawley rat medial-prefrontal cortex at 13.75 mg/kg, ip qd for 28 days by autoradiography relative to control; format: functional; conditions: route intraperitoneal
Procedure, shortened: (§3)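 Forebrain sections from male Sprague-Dawley rats (N = 8/group) after 28 days of daily ip injections versus vehicle. Incubation 1 h RT in 50 mM Tris-HCl pH 7.4, 120 mM NaCl, 5 mM KCl, 2 mM CaCl2, 1 mM MgCl2 with 1 nM [3H]SCH-23390 and 100 nM ketanserin. Nonspecific: 1 μM cis-flupenthixol. Saturating conditions; fmol/mg tissue, % of control.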

[11] = In vivo displacement of [3H]SCH-23390 from dopamine D1 receptor in Sprague-Dawley rat dorsolateral frontal cortex at 13.75 mg/kg, ip qd for 28 days by autoradiography relative to control; format: functional; conditions: route intraperitoneal; procedure, shortened: as §3
[12] = In vivo displacement of [3H]SCH-23390 from dopamine D1 receptor in Sprague-Dawley rat nucleus accumbens at 13.75 mg/kg, ip qd for 28 days by autoradiography relative to control; format: functional; conditions: route intraperitoneal; procedure, shortened: as §3
[13] = system: Caudate-putamen; test: In vivo displacement of [3H]SCH-23390 from dopamine D1 receptor in Sprague-Dawley rat medial part of caudate putamen at 13.75 mg/kg, ip qd for 28 days by autoradiography relative to control; format: functional; conditions: route intraperitoneal; procedure, shortened: as §3
[14] = system: Caudate-putamen; test: In vivo displacement of [3H]SCH-23390 from dopamine D1 receptor in Sprague-Dawley rat lateral part of caudate putamen at 13.75 mg/kg, ip qd for 28 days by autoradiography relative to control; format: functional; conditions: route intraperitoneal; procedure, shortened: as §3
[15] = system: Hippocampus; test: In vivo displacement of [3H]SCH-23390 from dopamine D1 receptor in Sprague-Dawley rat hippocampus at 13.75 mg/kg, ip qd for 28 days by autoradiography relative to control; format: functional; conditions: route intraperitoneal; procedure, shortened: as §3
[16] = target: D(2) dopamine receptor (Rattus norvegicus) (UniProt P61169); test: In vivo displacement of [3H]Nemonapride from dopamine D2 receptor in Sprague-Dawley rat nucleus accumbens at 13.75 mg/kg, ip qd for 28 days by autoradiography relative to control; format: functional, organism-based; parameters: dose 13.75 mg/kg
Procedure, shortened: (§4)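 Male Sprague-Dawley rats, N = 8/group, daily ip dosing for 28 days with vehicle controls; cryostat sections (10 μm) preincubated 1 h RT. Incubation 1 h RT in 50 mM Tris-HCl pH 7.4, 120 mM NaCl, 5 mM KCl, 2 mM CaCl2, 1 mM MgCl2 with 1 nM [3H]nemonapride, 0.5 μM DTG, 0.1 μM pindolol. Nonspecific: 10 μM S(−)-sulpiride. Values fmol/mg tissue, % of control.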

[17] = system: Caudate-putamen; test: In vivo displacement of [3H]Nemonapride from dopamine D2 receptor in Sprague-Dawley rat medial of caudate putamen at 13.75 mg/kg, ip qd for 28 days by autoradiography relative to control; format: functional; conditions: route intraperitoneal; procedure, shortened: as §4
[18] = system: Hippocampus; test: In vivo displacement of [3H]Nemonapride from dopamine D2 receptor in Sprague-Dawley rat hippocampus at 13.75 mg/kg, ip qd for 28 days by autoradiography relative to control; format: functional; conditions: route intraperitoneal; procedure, shortened: as §4

Sequence of D(2) dopamine receptor (Rattus norvegicus) (P61169 whole entry): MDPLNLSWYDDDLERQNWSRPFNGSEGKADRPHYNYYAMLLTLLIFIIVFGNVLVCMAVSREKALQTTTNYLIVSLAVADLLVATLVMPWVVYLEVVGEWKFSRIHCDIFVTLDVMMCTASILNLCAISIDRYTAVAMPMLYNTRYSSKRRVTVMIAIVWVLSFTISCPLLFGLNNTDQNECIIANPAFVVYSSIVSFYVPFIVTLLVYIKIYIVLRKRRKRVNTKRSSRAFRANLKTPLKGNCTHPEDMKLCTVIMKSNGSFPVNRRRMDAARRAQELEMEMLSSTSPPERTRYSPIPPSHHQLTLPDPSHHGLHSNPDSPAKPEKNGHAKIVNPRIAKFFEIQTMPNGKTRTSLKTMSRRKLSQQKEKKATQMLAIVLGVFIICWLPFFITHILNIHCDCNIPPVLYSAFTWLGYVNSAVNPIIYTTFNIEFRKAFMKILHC

Clc1ccc2c(c1)N=C(N1CCNCC1)c1cccnc1O2
inhibition in vivo at 13.75 mg/kg [1]: 92%
inhibition in vivo at 13.75 mg/kg [2]: 166%
inhibition [3]: 141%
inhibition [4]: 88%
inhibition in vivo at 13.75 mg/kg [5]: 95%
inhibition in vivo at 13.75 mg/kg [6]: 98%
inhibition in vivo at 13.75 mg/kg [7]: 87%
inhibition in vivo at 13.75 mg/kg [8]: 107%
Ki [9]: 729 nM
inhibition in vivo at 13.75 mg/kg [10]: 97%
inhibition in vivo at 13.75 mg/kg [11]: 95%
inhibition in vivo at 13.75 mg/kg [12]: 128%
inhibition in vivo at 13.75 mg/kg [13]: 131%
inhibition in vivo at 13.75 mg/kg [14]: 132%
inhibition in vivo at 13.75 mg/kg [15]: 105%
inhibition [16]: 140%
inhibition in vivo at 13.75 mg/kg [17]: 110%
inhibition in vivo at 13.75 mg/kg [18]: 134%
